In brackets after ≈: the same amount, converted by molar mass.
Columns and labels:
Format in all cases: functional
Bacillus subtilis = test: Minimum inhibitory concentration against Bacillus subtilis
Method in brief: (§1)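 MIC by 2-fold broth dilution in peptone medium containing compound; bacteria grown in test tubes at 37 °C for 2 days. Strains: S. aureus NCTC 8530, B. subtilis IFO 3007, E. coli IFO 3545, P. vulgaris IFO 3851, P. aeruginosa IFO 3080.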

Proteus vulgaris = test: Minimum inhibitory concentration against Proteus vulgaris; method in brief: as §1
[1] = tested on: Rhizopus microsporus var. chinensis; test: Minimum inhibitory concentration against Rhizopus chinensis
Method in brief: (§2)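 Strains: S. cerevisiae IFO 0203, S. pombe IFO 0342, C. utilis OUT 6020, R. rubra IFO 0001, A. niger ATCC 6275, P. chrysogenum IFO 4626, R. chinensis IFO 4768, M. mucedo IFO 7684.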

Escherichia coli = test: Minimum inhibitory concentration against Escherichia coli; method in brief: as §1
[2] = tested on: Schizosaccharomyces pombe; test: Minimum inhibitory concentration against Schizosaccharomyces pombe; method in brief: as §2
Aspergillus niger = test: Minimum inhibitory concentration against Aspergillus niger; method in brief: as §2
Pseudomonas aeruginosa = test: Minimum inhibitory concentration against Pseudomonas aeruginosa; method in brief: as §1
Mucor mucedo = test: Minimum inhibitory concentration against Mucor mucedo; method in brief: as §2
Staphylococcus aureus = test: Minimum inhibitory concentration against Staphylococcus aureus; method in brief: as §1
Rhodotorula mucilaginosa = test: Minimum inhibitory concentration against Rhodotorula rubra; method in brief: as §2
Saccharomyces cerevisiae = test: Minimum inhibitory concentration against Saccharomyces cerevisiae; method in brief: as §2
[3] = Minimum inhibitory concentration against Penicillium chrysogenum; method in brief: as §2
Cyberlindnera jadinii = test: Minimum inhibitory concentration against Candida utilis; settings: Williopsis jadinii; method in brief: as §2

Structure (SMILES)	MIC (Bacillus subtilis)	MIC (Proteus vulgaris)	MIC [1]	MIC (Escherichia coli)	MIC [2]	MIC (Aspergillus niger)	MIC (Pseudomonas aeruginosa)	MIC (Mucor mucedo)	MIC (Staphylococcus aureus)	MIC (Rhodotorula mucilaginosa)	MIC (Saccharomyces cerevisiae)	MIC [3]	MIC (Cyberlindnera jadinii)
Cc1ccnc2c1C(=O)c1ccccc1-2 [ONYCHINE]	100 µg/mL (≈ 512 µM)	100 µg/mL (≈ 512 µM)	> 100 µg/mL	> 100 µg/mL	50 µg/mL (≈ 256 µM)	100 µg/mL (≈ 512 µM)	100 µg/mL (≈ 512 µM)	> 100 µg/mL	> 100 µg/mL	100 µg/mL (≈ 512 µM)	100 µg/mL (≈ 512 µM)	50 µg/mL (≈ 256 µM)	100 µg/mL (≈ 512 µM)
Cc1ccnc2c1C(=O)c1c(O)ccc(O)c1C2=O	6.25 µg/mL (≈ 24.5 µM)	100 µg/mL (≈ 392 µM)	12.5 µg/mL (≈ 49 µM)	> 100 µg/mL	6.25 µg/mL (≈ 24.5 µM)	50 µg/mL (≈ 196 µM)	12.5 µg/mL (≈ 49 µM)	12.5 µg/mL (≈ 49 µM)	12.5 µg/mL (≈ 49 µM)	12.5 µg/mL (≈ 49 µM)	12.5 µg/mL (≈ 49 µM)	6.25 µg/mL (≈ 24.5 µM)	12.5 µg/mL (≈ 49 µM)
Cc1ccnc2c1-c1ccccc1C2=O	50 µg/mL (≈ 256 µM)	100 µg/mL (≈ 512 µM)	> 100 µg/mL	> 100 µg/mL	100 µg/mL (≈ 512 µM)	100 µg/mL (≈ 512 µM)	50 µg/mL (≈ 256 µM)	100 µg/mL (≈ 512 µM)	100 µg/mL (≈ 512 µM)	100 µg/mL (≈ 512 µM)	> 100 µg/mL	50 µg/mL (≈ 256 µM)	100 µg/mL (≈ 512 µM)
O=C1c2cnccc2C(=O)c2sccc21	6.25 µg/mL (≈ 29 µM)	50 µg/mL (≈ 232 µM)	6.25 µg/mL (≈ 29 µM)	100 µg/mL (≈ 465 µM)	0.39 µg/mL (≈ 1.81 µM)	0.78 µg/mL (≈ 3.62 µM)	1.56 µg/mL (≈ 7.25 µM)	3.13 µg/mL (≈ 14.5 µM)	1.56 µg/mL (≈ 7.25 µM)	1.56 µg/mL (≈ 7.25 µM)	1.56 µg/mL (≈ 7.25 µM)	0.78 µg/mL (≈ 3.62 µM)	3.13 µg/mL (≈ 14.5 µM)
Cc1ccnc2c1C(=O)c1cccc(O)c1C2=O	12.5 µg/mL (≈ 52.3 µM)	50 µg/mL (≈ 209 µM)	> 100 µg/mL	> 100 µg/mL	12.5 µg/mL (≈ 52.3 µM)	> 100 µg/mL	25 µg/mL (≈ 105 µM)	50 µg/mL (≈ 209 µM)	12.5 µg/mL (≈ 52.3 µM)	50 µg/mL (≈ 209 µM)	100 µg/mL (≈ 418 µM)	25 µg/mL (≈ 105 µM)	50 µg/mL (≈ 209 µM)
Cc1cnc2c(c1)C(=O)c1cccc(O)c1C2=O	6.25 µg/mL (≈ 26.1 µM)	100 µg/mL (≈ 418 µM)	> 100 µg/mL	> 100 µg/mL	12.5 µg/mL (≈ 52.3 µM)	> 100 µg/mL	25 µg/mL (≈ 105 µM)	25 µg/mL (≈ 105 µM)	12.5 µg/mL (≈ 52.3 µM)	50 µg/mL (≈ 209 µM)	100 µg/mL (≈ 418 µM)	25 µg/mL (≈ 105 µM)	25 µg/mL (≈ 105 µM)
Cc1ccnc2c1C(=O)c1ccccc1C2=O [CLEISTOPHOLINE]	25 µg/mL (≈ 112 µM)	50 µg/mL (≈ 224 µM)	> 100 µg/mL	> 100 µg/mL	25 µg/mL (≈ 112 µM)	100 µg/mL (≈ 448 µM)	50 µg/mL (≈ 224 µM)	50 µg/mL (≈ 224 µM)	25 µg/mL (≈ 112 µM)	50 µg/mL (≈ 224 µM)	100 µg/mL (≈ 448 µM)	50 µg/mL (≈ 224 µM)	50 µg/mL (≈ 224 µM)

Now from value to compound:

MIC (Bacillus subtilis)	MIC (Proteus vulgaris)	MIC [1]	MIC (Escherichia coli)	MIC [2]	MIC (Aspergillus niger)	MIC (Pseudomonas aeruginosa)	MIC (Mucor mucedo)	MIC (Staphylococcus aureus)	MIC (Rhodotorula mucilaginosa)	MIC (Saccharomyces cerevisiae)	MIC [3]	MIC (Cyberlindnera jadinii)	Structure (SMILES)
6.25 µg/mL (≈ 26.1 µM)	50 µg/mL (≈ 209 µM)	25 µg/mL (≈ 105 µM)	> 100 µg/mL	1.56 µg/mL (≈ 6.52 µM)	12.5 µg/mL (≈ 52.3 µM)	6.25 µg/mL (≈ 26.1 µM)	12.5 µg/mL (≈ 52.3 µM)	12.5 µg/mL (≈ 52.3 µM)	12.5 µg/mL (≈ 52.3 µM)	25 µg/mL (≈ 105 µM)	12.5 µg/mL (≈ 52.3 µM)	25 µg/mL (≈ 105 µM)	COc1cccc2c1C(=O)c1ccncc1C2=O
3.13 µg/mL (≈ 15 µM)	50 µg/mL (≈ 239 µM)	12.5 µg/mL (≈ 59.8 µM)	> 100 µg/mL	3.13 µg/mL (≈ 15 µM)	12.5 µg/mL (≈ 59.8 µM)	6.25 µg/mL (≈ 29.9 µM)	6.25 µg/mL (≈ 29.9 µM)	6.25 µg/mL (≈ 29.9 µM)	6.25 µg/mL (≈ 29.9 µM)	12.5 µg/mL (≈ 59.8 µM)	3.13 µg/mL (≈ 15 µM)	12.5 µg/mL (≈ 59.8 µM)	O=C1c2ccccc2C(=O)c2cnccc21
3.13 µg/mL (≈ 13.1 µM)	50 µg/mL (≈ 209 µM)	25 µg/mL (≈ 105 µM)	> 100 µg/mL	3.13 µg/mL (≈ 13.1 µM)	12.5 µg/mL (≈ 52.3 µM)	6.25 µg/mL (≈ 26.1 µM)	25 µg/mL (≈ 105 µM)	12.5 µg/mL (≈ 52.3 µM)	6.25 µg/mL (≈ 26.1 µM)	25 µg/mL (≈ 105 µM)	12.5 µg/mL (≈ 52.3 µM)	25 µg/mL (≈ 105 µM)	COc1cccc2c1C(=O)c1cnccc1C2=O
3.13 µg/mL (≈ 13.9 µM)	25 µg/mL (≈ 111 µM)	6.25 µg/mL (≈ 27.8 µM)	> 100 µg/mL	0.2 µg/mL (≈ 0.888 µM)	3.13 µg/mL (≈ 13.9 µM)	3.13 µg/mL (≈ 13.9 µM)	6.25 µg/mL (≈ 27.8 µM)	1.56 µg/mL (≈ 6.93 µM)	3.13 µg/mL (≈ 13.9 µM)	3.13 µg/mL (≈ 13.9 µM)	1.56 µg/mL (≈ 6.93 µM)	6.25 µg/mL (≈ 27.8 µM)	O=C1c2cnccc2C(=O)c2c(O)cccc21
3.13 µg/mL (≈ 13.9 µM)	25 µg/mL (≈ 111 µM)	12.5 µg/mL (≈ 55.5 µM)	> 100 µg/mL	0.78 µg/mL (≈ 3.46 µM)	3.13 µg/mL (≈ 13.9 µM)	3.13 µg/mL (≈ 13.9 µM)	3.13 µg/mL (≈ 13.9 µM)	1.56 µg/mL (≈ 6.93 µM)	3.13 µg/mL (≈ 13.9 µM)	3.13 µg/mL (≈ 13.9 µM)	1.56 µg/mL (≈ 6.93 µM)	12.5 µg/mL (≈ 55.5 µM)	O=C1c2ccncc2C(=O)c2c(O)cccc21

Reference: ChEMBL document CHEMBL1144320, “Structure-activity relations of azafluorenone and azaanthraquinone as antimicrobial compounds” (2005)
